A selection: hits, their analogues and other compounds. The true share with any hit is near 3.6%.
CSC inhib = cancer stem cell inhibition. cancer stem cell-like cells viability, luminescence. inhibition, % at 7.5 µM. 1.1% of 300,000 active. AID 2717; in the data active = inhibition above about 75%; tested in HMLE shEcad cells
T cruzi inh = T. cruzi replication inhibition; AID 1885; inhibition, % (concentration not given with the values); 1.4% of 300,000 active; T. cruzi beta-gal in NIH3T3, luminescence, 90 h;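 active = mean inhibition across valid replicates above about 55%, limit read from the data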;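 note: signal also drops with host cell toxicity which is not excluded here; 0% = plate median of DMSO wells and 100% = zero luminescence signal; higher percent means less beta-gal luminescence so fewer parasites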
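assay system = mouse NIH/3T3 fibroblasts infected with β-gal-expressing T. cruzi Tulahuen C4 | input = 5,000 NIH/3T3 host cells per well | buffer or medium = DMEM plus 2% FBS | timing = 3 h host attachment, then at least 90 h co-culture | measured by = GalScreen luminescence, 60 min | evaluation = luminescence reflecting intracellular parasite burden, expressed as percent inhibition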
HIF activator = HIF pathway transcriptional activation; U2OS HRE-luciferase reporter, luminescence; normalized: DMSO 0%, desferrioxamine 100%; activation, % at 7.5 µM (by protocol); 0.32% of 300,000 active; AID 1910;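 active = mean activation of at least 10% of the iron chelator positive control signal, with at least half of replicates also reaching 10%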
PfHsp90 yeast 2 = reduces growth (ATP signal) of yeast expressing P. falciparum Hsp90. S. cerevisiae expressing PfHsp90, BacTiter-Glo ATP, 48 h; yeast lacking PDR1 and PDR3 efflux regulators. inhibition, % at 9.4 µM. 0.32% of 310,000 active. AID 504621;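 active = every replicate shows inhibition above about 80%, whatever the replicate mean, limit read from the data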;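 note: 0% = DMSO neutral controls and 100% = 20 µM radicicol positive controls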
Beta cell apopt = beta cell apoptosis inhibition; INS-1E cytokine-induced death, ATP luminescence, 48 h; percent of positive-control rescue, neutral wells zero; protection from apoptosis, % (test concentration not listed); 0.8% of 300,000 active; AID 435005;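 active = Every replicate reaches about 75%, or at least half do and their mean reaches it too, limit read from the data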;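 note: 0% = cytokine-treated negative control wells and 100% = positive control rescue; higher means more ATP so stronger rescue from cytokine killing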
SKKanGAS inh = blocks kanamycin growth of S. pyogenes SKKanGAS strain; BacTiter-Glo, 6 h; inhibition, % at 7.5 µM; 1.3% of 300,000 active; AID 1662;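 active = mean replicate score, as percent of positive control median, at least 50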;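 note: strain carries kanamycin resistance gene driven by streptokinase promoter and grows in 40 µg/ml kanamycin; loss of luminescence reflects streptokinase promoter inhibition or plain growth inhibition; 0% = median of DMSO wells and 100% = positive control at its reference dose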
* marks the source's active call; other numbers are inactive results.

How did CCN1/C(=C/c2cccc[n+]2C)Sc2ccc(OC)cc21 do in these assays?
CSC inhib: 34; T cruzi inh: 70*; HIF activator: 1; PfHsp90 yeast 2: 3; Beta cell apopt: 105*; SKKanGAS inh: 2

What do the screens show for `Cc1ccc(S(=O)(=O)/N=C(/Nc2ccc(O)c(C(=O)O)c2)c2ccccc2)cc1`?
CSC inhib: -24; PfHsp90 yeast 2: 11; Beta cell apopt: -3

How did O=C(CCN1C(=O)/C(=C/c2ccccc2)SC1=S)NCCCN1CCOCC1 do in these assays?
CSC inhib: 42; T cruzi inh: 55*; HIF activator: -2; PfHsp90 yeast 2: 14; Beta cell apopt: -7; SKKanGAS inh: 8

Results for C/C(N)=C(/C#N)C(=O)COC(=O)c1cc(-c2cccc3ccccc23)nc2ccccc12 ?
CSC inhib: -11; T cruzi inh: 32; HIF activator: -1; PfHsp90 yeast 2: -9; Beta cell apopt: 5; SKKanGAS inh: 62*

How did CC(C)(C)C(=O)NC(NC(=S)Nc1sc2c(c1C#N)CCCC2)C(Cl)(Cl)Cl (centres undefined) do in these assays?
T cruzi inh: 16; HIF activator: 0; PfHsp90 yeast 2: -5; Beta cell apopt: 5; SKKanGAS inh: 50*

What do the screens show for `O=c1c2c(nc3c(-c4ccccc4)c[nH]n13)CCC2`?
CSC inhib: 4; T cruzi inh: -7; HIF activator: 0; PfHsp90 yeast 2: -5; Beta cell apopt: 5; SKKanGAS inh: 16

Results for CN1CCC(Oc2ccccc2Sc2ccc(C(F)(F)F)cc2)CC1 ?
CSC inhib: 75*; T cruzi inh: 37; HIF activator: -1; PfHsp90 yeast 2: 7; Beta cell apopt: 18; SKKanGAS inh: 7

Results for Cc1ccc(NC(=O)CN2C(=O)S/C(=C\c3cccn3-c3cccc(C(=O)O)c3)C2=O)c(C)c1 ?
CSC inhib: 32; T cruzi inh: -8; HIF activator: 0; PfHsp90 yeast 2: -39; Beta cell apopt: 5; SKKanGAS inh: 59*

How did CCOc1ccccc1NC(=O)C(=O)N/N=C/c1cc(Br)ccc1O do in these assays?
CSC inhib: -5; T cruzi inh: 63*; HIF activator: 5; PfHsp90 yeast 2: -7; Beta cell apopt: 88*; SKKanGAS inh: 23

Results for COc1cccc(/C=C/c2ccc3cccc(O)c3n2)c1OC ?
CSC inhib: 66; T cruzi inh: 41; HIF activator: 7; PfHsp90 yeast 2: -32; Beta cell apopt: 51; SKKanGAS inh: 86*

What do the screens show for `O=C(Nc1cc([N+](=O)[O-])ccc1O)c1cccc(NC(=O)c2ccco2)c1`?
CSC inhib: 9; T cruzi inh: 4; HIF activator: 0; PfHsp90 yeast 2: -15; Beta cell apopt: 4; SKKanGAS inh: 53*

Results for COCCNC(=O)c1c[nH]c2ccc(S(=O)(=O)N3CCc4ccccc43)cc2c1=O ?
CSC inhib: 84*; T cruzi inh: 20; HIF activator: -1; Beta cell apopt: -17; SKKanGAS inh: -9

How did COC(=O)c1cn(C(=O)/C=C/c2ccc(OC)c(OC)c2)c2ccccc12 do in these assays?
CSC inhib: 59; T cruzi inh: -13; HIF activator: 3; PfHsp90 yeast 2: -7; Beta cell apopt: 5; SKKanGAS inh: -11

What do the screens show for `COc1cc(-c2c(C#N)c(N)nc3c2c(C)nn3-c2ccc(C)c(C)c2)cc(OC)c1OC`?
CSC inhib: 12; T cruzi inh: 45; HIF activator: -1; PfHsp90 yeast 2: -12; Beta cell apopt: 14; SKKanGAS inh: 50*

How did Cc1cc(C(=O)COC(=O)C2=COCCO2)c(C)n1-c1ccc2c(c1)OCO2 do in these assays?
CSC inhib: -19; T cruzi inh: -13; HIF activator: 4; PfHsp90 yeast 2: 1; Beta cell apopt: -3; SKKanGAS inh: -5

What do the screens show for `O=C(NC1CCN(C(=O)N2c3ccccc3Sc3ccccc32)CC1)c1ccccc1Cl`?
CSC inhib: 0; T cruzi inh: 26; HIF activator: 0; PfHsp90 yeast 2: -22; Beta cell apopt: 9; SKKanGAS inh: 18

What do the screens show for `Cc1ccc(S(=O)(=O)N2CCC[C@H]2C(=O)NC2=NCCS2)cc1`?
PfHsp90 yeast 2: 20

What do the screens show for `CS(=O)(=O)/C(C#N)=C\c1cnc(S(=O)(=O)c2ccccc2)s1`?
CSC inhib: 19; T cruzi inh: 1; HIF activator: -1; Beta cell apopt: 7; SKKanGAS inh: 34

Results for Cc1ccc(C=Nc2ccccc2C(N)=O)s1 ?
CSC inhib: 78*; T cruzi inh: -46; HIF activator: 0; PfHsp90 yeast 2: 1; Beta cell apopt: 8; SKKanGAS inh: -1

What do the screens show for `CC(=O)C1=C(C)NC(=O)NC1c1ccc(Cl)cc1` (centres undefined)?
CSC inhib: -14; T cruzi inh: -4; HIF activator: 0; PfHsp90 yeast 2: 3; Beta cell apopt: -2; SKKanGAS inh: -19

Results for COc1cnc(-c2ccccn2)nc1Sc1ccc(F)cc1 ?
CSC inhib: 1; T cruzi inh: -49; HIF activator: 0; PfHsp90 yeast 2: 2; Beta cell apopt: 42; SKKanGAS inh: 56*

Results for COC(C(=O)Nc1ccccc1C(=O)N1CCOCC1)c1ccccc1 (centres undefined) ?
T cruzi inh: -1; HIF activator: 1; PfHsp90 yeast 2: -5; Beta cell apopt: -5; SKKanGAS inh: 1

How did Cc1cc(C)c(-c2csc(NC(=O)c3cc([N+](=O)[O-])ccc3N3CCOCC3)n2)c(C)c1 do in these assays?
CSC inhib: -4; T cruzi inh: 66*; HIF activator: 0; PfHsp90 yeast 2: 5; Beta cell apopt: 7; SKKanGAS inh: 14

How did CC(C)C(=O)NC(=S)Nc1ccc(S(=O)(=O)NC2CCCCC2)cc1 do in these assays?
CSC inhib: 5; T cruzi inh: 12; HIF activator: 0; PfHsp90 yeast 2: 28; Beta cell apopt: 1; SKKanGAS inh: -3

What do the screens show for `Fc1ccc(C2C3=C(Nc4ncnn42)c2ccccc2OC3c2ccncc2)cc1` (centres undefined)?
CSC inhib: -8; T cruzi inh: 9; HIF activator: -1; PfHsp90 yeast 2: -22; Beta cell apopt: 3; SKKanGAS inh: 28

How did CCN1CCN(c2ccc(S(=O)(=O)N3CCOCC3)cc2NC(=O)COc2ccc(F)cc2Cl)CC1 do in these assays?
CSC inhib: 4; T cruzi inh: 57*; HIF activator: -23; PfHsp90 yeast 2: -27; SKKanGAS inh: 8

How did C=CC(=O)NCC1OCCc2ccccc21 (centres undefined) do in these assays?
CSC inhib: -9; T cruzi inh: -3; HIF activator: -1; PfHsp90 yeast 2: 16; Beta cell apopt: 0; SKKanGAS inh: -11

What do the screens show for `CC1=NOC(=O)/C1=C\c1ccc(-c2ccc(Cl)cc2Cl)o1`?
T cruzi inh: -22; HIF activator: -2; PfHsp90 yeast 2: 72; SKKanGAS inh: 70*

What do the screens show for `N#Cc1ccc(OCC(=O)Nc2ccccc2NS(=O)(=O)c2cccs2)cc1`?
CSC inhib: -5; T cruzi inh: -18; HIF activator: 0; PfHsp90 yeast 2: 36; Beta cell apopt: -3; SKKanGAS inh: 11

Source: PubChem BioAssay
